Measurements pooled from the literature.
Compare with care: the assays were run in different laboratories.
Observed: metabolic stability
Medium: liver microsomes

With `[O-][S+](CCN1CCCN(CC(O)Cc2ccccc2)CC1)C(c1ccc(F)cc1)c1ccc(F)cc1` (stereo not shown) the compound remaining was 0% (rat; 10 µM; 1 h; pH 7.4).
`CCCn1nc(C(=O)N2CCCCC2)c2c1CCC(N(C)Cc1ccc(F)cc1)C2` (stereo not shown) has a compound remaining of 0% (mouse; 10 µM; 1 h).
For `N#Cc1ccc(C[C@H](NC(=O)Nc2ccc(F)cc2)C(=O)NCC2(c3ccc(OC(F)(F)F)cc3)CC2)cc1`, the compound remaining was greater than 80% (rat; 10 µM; 30 min; pH 7.4).
`CC[C@H](C)C(=O)O[C@H]1C[C@@H](C)C=C2C=C[C@H](C)[C@H](CC[C@@H]3C[C@@H](O)CC(=O)O3)[C@H]21` gave a compound remaining of 0.85% (mouse; 1 µM; 5 min; pH 7.4).
For `CCCn1nc(C(=O)N(C)C)c2c1CCC(NCc1ccc(F)cc1)C2` (stereo not shown), the compound remaining was less than 25% (mouse; 10 µM; 1 h).
`Cc1ncsc1-c1ccc(CNC(=O)[C@@H]2C[C@@H](O)CN2C(=O)[C@@H](NC(=O)CCCCCCCCCCNC(=O)O[C@H]2C[C@@H](C)C=C3C=C[C@H](C)[C@H](CC[C@@H]4C[C@@H](O)CC(=O)O4)[C@H]32)C(C)(C)C)cc1` has a compound remaining of 8.23% (mouse; 1 µM; 15 min; pH 7.4).
The compound remaining of `Cc1ccc2c(c1)nc(CCc1cccc3cccnc13)n2-c1ccccc1` is reported as 0.13% (rat; 1.5 µM; 30 min).
`CC(C)NCC(O)COc1cccc2ccccc12` (stereo not shown) has a compound remaining of less than 7% (male rat; 1 µM; 30 min).
`Cc1ccc2c(c1)nc(/C=C/c1cccc3cccnc13)n2-c1ccccc1` gave a compound remaining of 100% (rat; 1.5 µM; 0 h).
`CS(=O)(=O)c1ccc(-c2cnc(N)c(-c3ccc(C(F)(F)F)nc3)c2)cc1` has a compound remaining of 97% (male rat; 1 µM; 30 min).
